MEKK2 WT-MEK5: modulators of MEK5 binding to wildtype MEKK2, primary screen, biochemical, multiplex bead flow cytometry, Alexa488-MEK5. AID 1531, 2009. Alexa488-MEK5 binding to MEKK2 WT; actives lie on both sides. 1.1% of 290,000 active. Mitogen-activated protein kinase kinase kinase 2 (Homo sapiens), Q9Y2U5. binding response (% of control), % at 10 µM; in the data active = binding response below about 67% or above about 130%; inconclusive = no clear call, values can overlap the other calls; inactive = in between
MEKK2 mut-MEK5: MEK5 binding signal on mutant MEKK2 PB1, primary screen, biochemical, multiplex bead flow cytometry, Alexa488-MEK5. Alexa488-MEK5 binding to MEKK2 mutant. percent response, % at 10 µM. 0.35% of 290,000 active; in the data active = percent response above about 24%, passing the limit was not always enough
UBC13 inh: UBC13 polyubiquitin chain formation inhibitors, primary screen, biochemical, TR-FRET, uHTS. Ubiquitin-conjugating enzyme E2 N (Homo sapiens), P61088. 0.47% of 330,000 active. inhibition, % at 20 µM. AID 485273, 2010; in the data active = inhibition above about 45%, passing the limit was not always enough; inconclusive = no clear call, values can overlap the other calls
Apaf1 inhib: inhibitors of human Apaf-1 apoptosome, primary screen, biochemical, DEVD-Rh110 fluorescence, uHTS | 0.71% of 330,000 active | reconstituted apoptosome caspase-3 activity | inhibition, % at 20 µM; active = inhibition of at least 40% at 20 µM;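 also: plate controls were DMSO wells for no effect and DEVD-CHO caspase inhibitor wells for full effect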
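Material: cell-free apoptosome with Apaf-1, procaspase-3 and caspase-9; Buffer or medium: Hepes pH 7.5 with detergent and BSA; Reagent: cytochrome c trigger plus (Z-DEVD)2-Rh110 caspase-3 substrate; Times: compound with Apaf-1, dATP, procaspase-3 30 min, then 50 min reaction, room temperature; Technique: Rh110 fluorescence intensity.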
DSG3 Ab inh: inhibitors of pemphigus antibody binding to DSG3, primary screen, biochemical, bead-based, flow cytometry, scFv-GFP. Desmoglein-3 (Homo sapiens), P32926. DSG3-coupled beads, scFv-anti-DSG3-GFP binding; active compounds read low. binding (percent of control), % at 10 µM. AID 588358, 2011. 0.48% of 310,000 active;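 active = binding more than 3 SD below its plate's average and above zero; inconclusive = below that plate limit but binding exactly zero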;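 also: hits lower antibody fragment binding to DSG3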
MEKK3 PB1 HTS: modulators of MEKK3-MEK5 PB1 binding, primary screen, biochemical, wildtype MEKK3, multiplex bead flow cytometry, Alexa488-MEK5; bead-based flow cytometry, Alexa488-MEK5 binding to MEKK3; actives lie on both sides; 0 = blocked by unlabeled MEK5, 100 = vehicle; binding response (% of control), % at 10 µM; 1.4% of 290,000 active; Mitogen-activated protein kinase kinase kinase 3 (Homo sapiens), Q99759;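 active = binding response more than 3 SD above or below the average of its plate-row segment, actives on both sides; inconclusive = wells at one plate position flagged as instrument error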;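 also: Alexa488 bead fluorescence after subtracting the streptavidin-only scavenger bead signal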
Target sequence (Q99759 whole entry, looked up): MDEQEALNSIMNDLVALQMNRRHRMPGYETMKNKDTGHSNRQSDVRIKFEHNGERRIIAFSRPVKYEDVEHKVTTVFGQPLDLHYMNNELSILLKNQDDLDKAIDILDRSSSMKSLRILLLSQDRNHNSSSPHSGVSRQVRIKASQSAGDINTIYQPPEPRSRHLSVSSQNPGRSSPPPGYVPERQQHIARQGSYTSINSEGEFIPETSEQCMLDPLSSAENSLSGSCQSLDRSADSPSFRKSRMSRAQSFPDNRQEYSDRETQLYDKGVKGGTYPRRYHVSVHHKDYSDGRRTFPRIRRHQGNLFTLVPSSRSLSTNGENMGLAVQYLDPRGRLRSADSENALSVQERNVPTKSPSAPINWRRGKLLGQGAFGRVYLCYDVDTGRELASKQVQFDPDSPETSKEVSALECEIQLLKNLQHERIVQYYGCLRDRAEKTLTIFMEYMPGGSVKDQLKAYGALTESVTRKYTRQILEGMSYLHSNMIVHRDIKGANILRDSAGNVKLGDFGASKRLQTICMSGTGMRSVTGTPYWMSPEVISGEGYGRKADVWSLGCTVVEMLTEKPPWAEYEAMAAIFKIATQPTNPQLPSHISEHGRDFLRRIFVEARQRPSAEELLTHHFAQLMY
Apaf-1 inh conf2: Apaf-1 inhibitors, single-dose retest, confirmation, biochemical, fluorescence, DEVD-Rh110, 20 µM | shares compounds with Apaf1 inhib | reconstituted apoptosome, caspase-3 DEVD-Rh110 fluorescence | inhibition, % at 20 µM | 25% of 1,800 active | AID 504614, 2011;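 active = mean inhibition of at least 40% at 20 µM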;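 also: plate controls were DMSO wells for no effect and DEVD-CHO caspase inhibitor control wells for full effect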
Rh110 quench: Rh110 fluorescence interference by putative Apaf-1 inhibitors, confirmation, artefact control for Apaf-1 inhibitor project, biochemical, 20 µM | shares compounds with Apaf1 inhib | quenched caspase reaction | activation (fluorescence interference), % at 20 µM | 1,800 tested, under 10 active | AID 504615, 2011;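 active = signal rise of 40% or more at 20 µM, treated as a fluorescence artifact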
Fluor interf inh: fluorescence interference of Apaf-1 inhibitor hits, dose response, artefact control for Apaf-1 inhibitor project. shares compounds with Apaf1 inhib. fluorescence interference counterscreen, Apaf-1 assay format. IC50, µM. 460 tested, under 10 active. AID 588538, 2011; call rule not given here
Numbers without * were called inactive; ? = inconclusive; / = not tested or not shown. An excerpt weighted towards active compounds, which were near 3.2% of everything screened.

SMILES	MEKK2 WT-MEK5	MEKK2 mut-MEK5	UBC13 inh	Apaf1 inhib	DSG3 Ab inh	MEKK3 PB1 HTS	Apaf-1 inh conf2	Rh110 quench	others
COC(=O)c1cccc(C(=O)Nc2ccc(C)cc2)n1	101	0	1	9	97	102	/	/
O=c1c2cc(NC(=S)NCCN3CCCCCC3)ccc2nc2n1CCCCC2	113	3	-4	12	98	101	/	/
O=C(NCC(c1ccco1)N1CCCCC1)c1cccc(S(=O)(=O)Nc2ccc(F)cc2)c1 (stereo unspecified)	/	/	1	8	102	/	/	/
CCOC(=O)/C=C/[C@H]1CCc2cccc(Cl)c2O1	/	/	2	18	107	/	/	/
CCN1CCN(C2=C(NS(=O)(=O)c3ccc(NC(C)=O)cc3)C(=O)c3ccccc3C2=O)CC1	104	4	-77	74*	97	99	32	2
O=C(O)c1ccc(N2C(=O)/C(=C/c3ccc(-c4ccc([N+](=O)[O-])cc4)o3)C=C2c2ccccc2)cc1	/	30	-50	52*	30	52	8	16
COCCn1c(N)c(C(=O)NCC2CCCO2)c2nc3ccccc3nc21 (stereo unspecified)	110	6	-1	75*	108	108	30	5
COc1cccc2c1[C@@H]1CN(CCCCn3c(=O)[nH]c4c(sc5ncc(-c6ccccc6)nc54)c3=O)C[C@@H]1CO2	/	/	30	48*	114	/	22	11
COc1cccc(CNC(=O)c2ccc(N3CCOCC3)c([N+](=O)[O-])c2)c1	99	1	-4	5	118	101	/	/
COc1ccc(CN2CC(C(=O)NCc3cccc(OC)c3)CC2=O)cc1 (stereo unspecified)	104	-6	5	67*	102	104	11	4
COc1ccc(C(c2c(C)[nH]n(-c3ccccc3)c2=O)c2c(C)[nH]n(-c3ccccc3)c2=O)cc1OC	98	-1	-22	97*	97	99	25	-4
CC(C)(C)C(=O)[C@@H]1[C@@H]2C(=O)N(C3CCCCC3)C(=O)[C@@H]2[C@H]2c3ccccc3C=CN12	/	/	-16	64*	/	/	60*	4	Fluor interf inh=>100
CC1CC=C(O)C12OCC(C)(C)CO2 (stereo unspecified)	/	/	/	/	94	/	/	/
CCOc1cc(/C=C2/C(=O)N(c3ccccc3)N=C2C)ccc1OC(=O)c1ccco1	99	1	-69	97*	/	101	21	17
COc1cc(-c2nnc(-c3cc(-c4ccccc4)nc4ccccc34)o2)cc(OC)c1OC	/	/	/	/	101	/	/	/
Oc1c(Br)cc(Br)cc1C=Nc1cccc2ncccc12	/	/	-42	97*	98	/	56*	6	Fluor interf inh=>100
CC1CCN(C2=C(NS(=O)(=O)c3ccc(Cl)cc3)C(=O)c3ccccc3C2=O)CC1	100	1	-45	46*	99	121	15	-21
CSc1nc2ccccc2n1CC(=O)Nc1ccccc1	97	-2	2	-4	93	92	/	/
Cc1ccc(SC2=C(Sc3ccc(C)cc3)C(=O)c3ccccc3C2=O)cc1	77	-11	-29	64*	103	85	32	7
CCCCc1ccc(Nc2nc(CCC)cc(=O)[nH]2)cc1	101	5	11	40*	?	110	34	5
CSc1ccccc1NC(=O)CSc1n[nH]c(C)c1[N+](=O)[O-]	97	2	12	-12	99	101	/	/
O=C(COC(=O)Cn1cc(C(F)(F)F)ccc1=O)Nc1ccc(Br)cc1F	/	/	-1	5	101	/	/	/
COc1ccc2sc(N(CCCN(C)C)C(=O)c3ccc(S(=O)(=O)N4CCCC4)cc3)nc2c1	/	/	1	3	98	/	/	/
NC(=O)[C@H](Cc1cc2ccccc2s1)NC(=O)[C@@H]1CC2(CC(c3cccc(NC(=O)[C@@H]4CCC(=O)N4)c3)=NO2)CN1C(=O)/C=C/c1c(F)cccc1Cl (stereo partly specified)	106	3	-16	47*	100	103	16	13
CC1=NN(c2ccc(S(=O)(=O)O)cc2C)C(=O)C1	82	-10	-6	51*	98	88	19	14
SMILES	MEKK2 WT-MEK5	MEKK2 mut-MEK5	UBC13 inh	Apaf1 inhib	DSG3 Ab inh	MEKK3 PB1 HTS	Apaf-1 inh conf2	Rh110 quench	others
CN1CCN(S(=O)(=O)c2cccc(C(=O)Oc3ccc(C(C)(C)C)cc3)c2)CC1	/	/	5	40	100	/	15	6
CCC(=O)N(CC)C1=C(O)c2ccccc2C(=O)C1=O	102	6	-56	55*	95	103	14	-2
COc1ccccc1C(=O)NC(=O)CSc1nc(C)cs1	/	/	-1	4	101	/	/	/
COc1cccc2sc3cc(C#CC4(O)CCCCC4)ccc3c(=O)c12	/	/	?	40*	97	/	27	3
CC1CCN(C2=C(NS(=O)(=O)c3ccc(Br)cc3)C(=O)c3ccccc3C2=O)CC1	96	-3	-91	54*	122	101	26	-3
Cc1ccc(C(=O)NNC(=O)CSc2nnc(C(C)C)n2C)cc1	100	-4	1	1	/	98	/	/
O=C(Nc1nc2c(s1)CN(Cc1ccccc1)CC2)C1CCC1	116	2	3	9	106	110	/	/
COC(=O)c1c(N)n(-c2ccc(NC(C)=O)cc2)c2nc3ccccc3nc12	96	-3	-31	49*	/	95	24	4
CC(C)(C)NC(=O)C[C@H]1C[C@H](C(=O)N2CCOCC2)[C@@]2(CCC3CCCC3)c3[nH]c4ccc(Cl)cc4c3CCN2C1=O	/	/	/	44*	104	/	28	20
CC(=O)NC1=C(N(C)C2CCS(=O)(=O)C2)C(=O)c2ccccc2C1=O (stereo unspecified)	103	3	-51	54*	112	103	67*	9	Fluor interf inh=>100
O=C1Nc2ccccc2Nc2ccc([N+](=O)[O-])cc21	104	1	-66	43*	90	105	33	2
O=C(c1ccc2nc(-c3ccco3)c(-c3ccco3)nc2c1)N1CCN(c2ncccn2)CC1	88	-8	-28	57*	/	95	22	0
